# Reference: publication PMC6435016 (Biophysics and Physicobiology, 2019)
# B1: Gads SH2: SH2 domain of Grb2-related adaptor downstream of Shc (Gads) (protein)
# chain: WFHEGLSRHQAENLLMGKEVGFFIIRASQSSPGDFSISVRHEDDVQHFKVMRDNKGNYFLWTEKFPSLNKLVDYYRTNSISRQKQIFLRDRT
# How the values were obtained:
# [1] = test system: intracellular tail of inducible T-cell co-stimulator; test: SPR binding to intracellular tail of inducible T-cell co-stimulator; conditions: data not shown
# [2] = test system: CD28 (biotinylated 41-residue phosphopeptide corresponding to cytoplasmic region of CD28); test: SPR binding to immobilized CD28 cytoplasmic phosphopeptide; conditions: 25°C
# [3] = CD thermal stability / transition curve at 222 nm; type: physicochemical; conditions: following dissociation of the dimer
# Procedure, shortened: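 Human Grb2 SH2 (residues 60–152) expressed as GST fusion in E. coli BL21(DE3); monomer and dimer split by gel filtration. 0.04 mg mL⁻¹ in PBS pH 7.4, 1.0 cm cell; 222 nm signal heated 20–80°C at 1.0°C min⁻¹. Tm from two-state fit, zero heat-capacity change. Samples heated to 50°C, cooled to 20°C, then rerun by far-UV CD and SEC (PBS, 280 nm).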
# [4] = fluorescence and SEC; similar to Grb2 SH2 dimer dissociating at 40–45°C; ref [39]; cited from earlier work
# [5] = SEC analysis of monomer/dimer state; type: physicochemical; conditions: data not shown
molecule,measurement,setting,value
"W121S: Grb2 SH2 mutant, Trp121 replaced by Ser, by site-directed mutagenesis",binding to intracellular tail of inducible T-cell co-stimulator,[1],could not bind
same,ability to bind to CD28,"[2]; monomer and dimer of W121S at 800, 1600, 3200, 6400 nM",loses the ability to bind to CD28
"monomer: SH2 domain of human Grb2 (residues 60–152), monomer fraction purified by gel filtration",temperature of denaturation of monomer,[3],around 60 °C
same,"Ka,kin",[2]; association constant calculated from the two kinetic rate constants,117000 M⁻¹
B1,thermal transition (dimer to monomer),[4],A similar transition was recently reported
same,oligomeric state,[5],exists as a monomer with a small population of dimers
